These results are taken from ChEMBL document CHEMBL1124112, “Indoline analogues of idazoxan: potent alpha 2-antagonists and alpha 1-agonists” (J Med Chem, 1988).

Assay [1] has as its system Rattus norvegicus. In words: In vivo dose required to inhibit vas deferens contraction by 25% after pretreatment with prazosin in pithed rats. (prejunctional). In kind it is functional. In short, it runs like this: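 Pithed rats pretreated with prazosin (1 mg/kg). Compound given iv in cumulative doses. ED25 is the dose (μg/kg) inhibiting vas deferens contraction by 25%. Separate groups of rats (n = 4-6).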

Assay [2] concerns Adrenergic receptor alpha-2 (Rattus norvegicus). Nature of the assay: Agonism at alpha-2 adrenergic receptor, determined as dose required to produce a two fold shift of the cumulative dose-response curve to UK-14304 on the twitch response in rat vas deferens.
Assay [3] deals with T1, Adrenergic receptor alpha-2 (Rattus norvegicus, UniProt P22086+P19328+P22909).
T1 sequence (P22086 whole entry): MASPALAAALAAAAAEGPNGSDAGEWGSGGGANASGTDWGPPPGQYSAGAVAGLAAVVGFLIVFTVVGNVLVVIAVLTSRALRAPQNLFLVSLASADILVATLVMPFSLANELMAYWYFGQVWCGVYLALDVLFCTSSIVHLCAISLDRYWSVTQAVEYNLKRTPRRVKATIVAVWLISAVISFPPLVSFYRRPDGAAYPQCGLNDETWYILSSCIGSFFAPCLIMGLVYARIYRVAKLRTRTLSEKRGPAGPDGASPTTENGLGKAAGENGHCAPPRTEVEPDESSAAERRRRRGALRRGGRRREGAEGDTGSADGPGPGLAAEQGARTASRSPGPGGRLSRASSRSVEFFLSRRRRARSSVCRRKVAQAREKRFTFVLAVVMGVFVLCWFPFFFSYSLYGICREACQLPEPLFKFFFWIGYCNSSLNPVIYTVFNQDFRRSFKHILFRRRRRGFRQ
T1 sequence (P19328 whole entry): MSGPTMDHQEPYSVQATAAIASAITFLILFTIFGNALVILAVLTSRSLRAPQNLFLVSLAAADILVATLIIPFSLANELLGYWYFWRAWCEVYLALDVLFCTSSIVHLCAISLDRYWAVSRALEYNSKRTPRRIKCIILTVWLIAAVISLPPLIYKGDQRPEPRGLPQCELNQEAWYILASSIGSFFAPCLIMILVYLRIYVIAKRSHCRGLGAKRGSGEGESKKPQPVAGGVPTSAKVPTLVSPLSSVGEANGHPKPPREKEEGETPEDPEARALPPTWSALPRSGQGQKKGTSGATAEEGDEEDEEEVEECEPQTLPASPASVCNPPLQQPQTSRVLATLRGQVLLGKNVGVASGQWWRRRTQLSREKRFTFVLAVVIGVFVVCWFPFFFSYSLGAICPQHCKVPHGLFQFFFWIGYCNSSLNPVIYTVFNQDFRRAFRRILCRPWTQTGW
T1 sequence (P22909 whole entry): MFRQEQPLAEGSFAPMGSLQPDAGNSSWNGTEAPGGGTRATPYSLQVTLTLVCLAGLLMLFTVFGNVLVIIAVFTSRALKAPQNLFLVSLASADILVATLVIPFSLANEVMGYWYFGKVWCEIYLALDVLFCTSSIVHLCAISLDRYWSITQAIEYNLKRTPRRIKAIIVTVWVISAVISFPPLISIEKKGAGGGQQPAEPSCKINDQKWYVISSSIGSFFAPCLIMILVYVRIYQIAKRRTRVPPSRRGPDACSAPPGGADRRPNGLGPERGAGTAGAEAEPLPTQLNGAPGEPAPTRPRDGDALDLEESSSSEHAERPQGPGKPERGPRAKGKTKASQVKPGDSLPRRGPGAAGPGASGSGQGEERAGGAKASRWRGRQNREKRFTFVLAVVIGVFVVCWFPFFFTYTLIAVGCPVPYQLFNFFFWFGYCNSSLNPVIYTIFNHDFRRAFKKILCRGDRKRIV
In words: Inhibition of saturable binding of [3H]idazoxan to alpha2-site in rat cerebral cortical membranes. Format: cell membranes, Membrane.

Assay [4] concerns Adrenergic receptor alpha-1 (Rattus norvegicus). In words: […] towards alpha-1 adrenergic receptor determined as the dose required to produce a two fold shift of the cirazoline on diastolic blood pressure (in vitro). As to conditions: Artery.
In assay [5] the target is Adrenergic receptor alpha-2 (Rattus norvegicus) (UniProt P22086+P19328+P22909). In words: Antagonist potency towards alpha-2 adrenergic receptor determined as the dose required to produce a two fold shift of the dose-response curve to UK-14304 on the twitch response of the vas deferens (in vitro);AG- agonist. Format: functional, tissue-based. The following applies: filed as agonist.

The target in assay [6] is Adrenergic receptor alpha-1 (Rattus norvegicus) (UniProt P15823+P23944+P43140). Nature of the assay: Agonism at alpha-1 adrenergic receptor, determined as the dose required to produce a two fold shift of the cirazoline on diastolic blood pressure. Format: functional, tissue-based. The following applies: Artery.
For assay [7], the system named is Rattus norvegicus. In words: In vivo ED40 is the raising diastolic blood pressure by 40 mm Hg in pithed rats. (postjunctional). The following applies: Artery. Format: functional. In short, it runs like this:
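Pithed rats, compound given iv in cumulative doses. ED40 is the dose (μg/kg) raising diastolic blood pressure by 40 mmHg. Separate groups of rats (n = 4-6).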

In general, Ki refers to the dissociation constant of the complex between target and ligand, obtained from inhibition or displacement. Lower therefore signals a stronger hold on the target.

The structures appear in SMILES notation.

With `c1ccc(CN2c3ccccc3CC2C2=NCCN2)cc1` (configuration not stated), in the assay on Rattus norvegicus [1], the ED25 turned out to be 0.0095 mg/kg. Further, in assay [2], the Prejunctional agonist potency turned out to be 0.02. The same molecule had an inhibitory constant (Ki) in assay [3] of 1.87 nM. For the same molecule, the Postjunctional antagonist potency in assay [4] is 120. Besides, the Prejunctional antagonist potency entry in assay [5] was “Agonist”. Also, in assay [6], the Postjunctional agonist potency was determined as 0. In the assay on Rattus norvegicus [7], this molecule gave an ED40 of 0.308 mg/kg.
